Laboratory results from ChEMBL document CHEMBL5674885, “HIV-1 Vpr counteracts HLTF-mediated restriction of HIV-1 infection in T cells” (Proc Natl Acad Sci U S A, 2019).
Activity calls are given as the source filed them. The rule behind the calls is not given here.

Key:
[1] = target: T1, Aberrant vpr protein (Human immunodeficiency virus 1) (UniProt Q77YF9); assay: Modulation of HIV-1 Vpr-dependent enhancement of HIV-1 replication in human CEM.SS T cells assessed as effect on percentages of cell-associated HIV-1 DNA at 200 nM added starting 12 hrs before HIV-1 infection until 7 dpi; format: cell-based; conditions: time 7.0 day
T1 sequence (whole entry): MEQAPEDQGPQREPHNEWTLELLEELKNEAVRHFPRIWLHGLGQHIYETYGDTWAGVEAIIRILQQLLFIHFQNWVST
Method in brief: (§1)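 CEM.SS cells held in drug from ~12 h before infection to 7 dpi, infected (1×10⁵ cells) with a DNase-treated, qPCR-normalized 1:1 mix of NL4-3 reporters HIV-1.mRFP.vpr.wt and HIV-1.RFP.vpr.Q8*, combined moi 0.006–0.02. Density was reset on 3 and 5 dpi, and only cultures with <5% RFP⁺ cells at 7 dpi were kept. Share of each virus DNA at 7 dpi came from SYBR qPCR of RFP/mRFP amplicons against plasmid standards; three biological replicates.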

[2] = Cytotoxicity in human CEM.SS T cells assessed as cell viability level at 200 nM; format: toxicity, cell-based; conditions: time 7 day, read-out: Activity
[3] = target: T1, Aberrant vpr protein (Human immunodeficiency virus 1); assay: Modulation of HIV-1 Vpr-dependent enhancement of HIV-1 replication in human CEM.SS T cells assessed as effect on percentages of cell-associated HIV-1 DNA at 2 uM added starting 12 hrs before HIV-1 infection until 7 dpi; format: cell-based; conditions: time 7.0 day; method in brief: as §1
[4] = Cytotoxicity in human CEM.SS T cells assessed as cell viability level at 2 uM; format: toxicity, cell-based; conditions: time 7 day, read-out: Activity
[5] = target: T1, Aberrant vpr protein (Human immunodeficiency virus 1); assay: Modulation of HIV-1 Vpr-dependent enhancement of HIV-1 replication in human CEM.SS T cells assessed as effect on percentages of cell-associated HIV-1 DNA at 1 uM added starting 12 hrs before HIV-1 infection until 7 dpi; format: cell-based; conditions: time 7.0 day; method in brief: as §1
[6] = Cytotoxicity in human CEM.SS T cells assessed as cell viability level at 1 uM; format: toxicity, cell-based; conditions: time 7 day, read-out: Activity
[7] = target: T1, Aberrant vpr protein (Human immunodeficiency virus 1); assay: Modulation of HIV-1 Vpr-dependent enhancement of HIV-1 replication in human CEM.SS T cells assessed as effect on percentages of cell-associated HIV-1 DNA at 0.67 uM added starting 12 hrs before HIV-1 infection until 7 dpi; format: cell-based; conditions: time 7.0 day; method in brief: as §1
[8] = Cytotoxicity in human CEM.SS T cells assessed as cell viability level at 0.67 uM; format: toxicity, cell-based; conditions: time 7 day, read-out: Activity
[9] = target: T1, Aberrant vpr protein (Human immunodeficiency virus 1); assay: Modulation of HIV-1 Vpr-dependent enhancement of HIV-1 replication in human CEM.SS T cells assessed as effect on percentages of cell-associated HIV-1 DNA at 10 uM added starting 12 hrs before HIV-1 infection until 7 dpi; format: cell-based; conditions: time 7.0 day; method in brief: as §1
[10] = Cytotoxicity in human CEM.SS T cells assessed as cell viability level at 10 uM; format: toxicity, cell-based; conditions: time 7 day, read-out: Activity
[11] = target: T1, Aberrant vpr protein (Human immunodeficiency virus 1); assay: Modulation of HIV-1 Vpr-dependent enhancement of HIV-1 replication in human CEM.SS T cells assessed as effect on percentages of cell-associated HIV-1 DNA at 1 nM added starting 12 hrs before HIV-1 infection until 7 dpi; format: cell-based; conditions: time 7.0 day; method in brief: as §1
[12] = Cytotoxicity in human CEM.SS T cells assessed as cell viability level at 1 nM; format: toxicity, cell-based; conditions: time 7 day, read-out: Activity
[13] = target: T1, Aberrant vpr protein (Human immunodeficiency virus 1); assay: Modulation of HIV-1 Vpr-dependent enhancement of HIV-1 replication in human CEM.SS T cells assessed as effect on percentages of cell-associated HIV-1 DNA at 3 uM added starting 12 hrs before HIV-1 infection until 7 dpi; format: cell-based; conditions: time 7.0 day; method in brief: as §1
[14] = Cytotoxicity in human CEM.SS T cells assessed as cell viability level at 3 uM; format: toxicity, cell-based; conditions: time 7 day, read-out: Activity

O=C(CCCCCCC(=O)Nc1ccccc1)NO [VORINOSTAT]
Activity [1]: inactive | viability at 168 h, 0.2 µM [2]: > 80%

CC(C)N(CCCNC(=O)Nc1ccc(C(C)(C)C)cc1)C[C@H]1O[C@@H](n2cc(Br)c3c(N)ncnc32)[C@H](O)[C@@H]1O
Activity [3]: inactive | viability at 168 h, 2 µM [4]: > 80%

COc1cc2c(NC3CCN(C(C)C)CC3)nc(C3CCCCC3)nc2cc1OCCCN1CCCC1
Activity [5]: inactive | viability at 168 h, 1 µM [6]: > 80%

CCCc1cc(C)[nH]c(=O)c1CNC(=O)c1cc(-c2ccnc(N3CCN(C)CC3)c2)cc2c1cnn2C(C)C
Activity [7]: inactive | viability at 168 h, 0.67 µM [8]: > 80%

NC(=O)C1CCCc2c1[nH]c1ccc(Cl)cc21 (centres undefined)
Activity [9]: inactive | viability at 168 h, 10 µM [10]: > 80%

CC(/C=C/C(=O)NO)=C\[C@@H](C)C(=O)c1ccc(N(C)C)cc1 [TRICHOSTATIN]
Activity [11]: inactive | viability at 168 h, 0.001 µM [12]: > 80%

CC1=NN(c2ccc(C(=O)O)cc2)C(=O)/C1=C\c1ccc(-c2cc(C)c(C)cc2[N+](=O)[O-])o1
Activity [13]: inactive | viability at 168 h, 3 µM [14]: > 80%
